In ChEMBL document CHEMBL1150790, “Biochemical characterization of PER-2 and genetic environment of blaPER-2” (Antimicrob Agents Chemother, 2007):
≈ marks a conversion by molar mass, not a printed value.

How the values were obtained:
Alcaligenes faecalis [1] = assay: Activity of Alcaligenes faecalis PER2 beta lactamase
Outline: (§1)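 Purified recombinant PER-2 (expressed in E. coli BL21(DE3) from pET28a(+), IPTG-induced, Q-Sepharose purified). β-Lactam hydrolysis was followed spectrophotometrically at 30°C. For good substrates, Km and kcat came from initial rates. […] For poor substrates, kcat came from complete hydrolysis time courses.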

Citrobacter freundii = assay: Antimicrobial activity against Citrobacter freundii 33587 isolate by agar dilution method; assay type: functional
Outline: (§2)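 MICs were determined by agar dilution following CLSI guidelines, with inoculum applied by a Steers multipoint inoculator.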

Escherichia coli [2] = assay: Antimicrobial activity against Escherichia coli CAG12177 by agar dilution method; assay type: functional; outline: as §2
Escherichia coli [3] = assay: Antimicrobial activity against Escherichia coli 33587-TC9 by agar dilution method; assay type: functional; outline: as §2
[4] = target: T1, PER-2 beta-lactamase (Citrobacter freundii) (UniProt A2RP81); assay: Ratio of Kcat to Km of Citrobacter freundii PER2 beta lactamase relative to cephalothin
T1 sequence (whole entry): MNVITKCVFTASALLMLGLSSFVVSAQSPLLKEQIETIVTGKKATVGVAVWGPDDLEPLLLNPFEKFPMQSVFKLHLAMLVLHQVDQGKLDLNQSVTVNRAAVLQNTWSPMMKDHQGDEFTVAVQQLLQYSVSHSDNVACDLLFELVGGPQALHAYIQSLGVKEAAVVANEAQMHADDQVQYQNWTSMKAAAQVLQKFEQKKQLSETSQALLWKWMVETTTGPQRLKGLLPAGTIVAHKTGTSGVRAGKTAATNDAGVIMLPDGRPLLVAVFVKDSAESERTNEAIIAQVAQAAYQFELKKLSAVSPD
Outline: (§3)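 Purified recombinant PER-2 (E. coli BL21(DE3) expression, Q-Sepharose purification) was assayed spectrophotometrically at 30°C in 500 μl. kcat and Km came from initial steady-state rates.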

Alcaligenes faecalis [5] = assay: Ratio of Kcat to Km of Alcaligenes faecalis PER2 beta lactamase; outline: as §1
PER-2 beta-lactamase = target: T2, PER-2 beta-lactamase (Citrobacter freundii, UniProt A2RP81); assay: Inhibition of Citrobacter freundii PER2 beta lactamase
T2 sequence (A2RP81 whole entry): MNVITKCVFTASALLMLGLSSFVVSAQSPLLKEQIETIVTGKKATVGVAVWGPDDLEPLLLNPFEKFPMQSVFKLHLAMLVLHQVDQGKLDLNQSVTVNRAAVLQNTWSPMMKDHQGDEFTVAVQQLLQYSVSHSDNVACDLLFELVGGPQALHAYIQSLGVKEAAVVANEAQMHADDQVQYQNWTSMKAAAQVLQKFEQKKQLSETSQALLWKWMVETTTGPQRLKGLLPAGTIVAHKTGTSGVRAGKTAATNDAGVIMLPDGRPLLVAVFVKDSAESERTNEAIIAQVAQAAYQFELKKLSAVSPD
Outline: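 Purified recombinant PER-2 was incubated with the drug plus 100 μM nitrocefin as reporter substrate in 500 μl at 30°C. Residual enzyme activity was read spectrophotometrically. Apparent Km values were derived as competitive inhibitor constants (Ki).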

[6] = substrate: CC(=O)OCC1=C(C(=O)O)N2C(=O)[C@@H](NC(=O)Cc3cccs3)[C@H]2SC1; assay: (§4) Activity of Citrobacter freundii PER2 beta lactamase
[7] = substrate: CC(C)(O/N=C(\C(=O)N[C@@H]1C(=O)N2C(C(=O)[O-])=C(C[n+]3ccccc3)CS[C@H]12)c1csc(N)n1)C(=O)O; assay: as §4
[8] = substrate: CC1(C)S[C@@H]2[C@H](NC(=O)Cc3ccccc3)C(=O)N2[C@H]1C(=O)O; assay: as §4
[9] = substrate: CC1(C)S[C@@H]2[C@H](NC(=O)[C@H](N)c3ccccc3)C(=O)N2[C@H]1C(=O)O; assay: as §4
[10] = substrate: CCN1CCN(C(=O)N[C@@H](C(=O)N[C@@H]2C(=O)N3C(C(=O)O)=C(CSc4nnnn4C)CS[C@H]23)c2ccc(O)cc2)C(=O)C1=O; assay: as §4
[11] = substrate: CCN1CCN(C(=O)N[C@@H](C(=O)N[C@@H]2C(=O)N3[C@@H]2SC(C)(C)[C@@H]3C(=O)O)c2ccccc2)C(=O)C1=O; assay: as §4
[12] = substrate: CO/N=C(\C(=O)N[C@@H]1C(=O)N2C(C(=O)O)=C(COC(C)=O)CS[C@H]12)c1csc(N)n1; assay: as §4
[13] = substrate: CO/N=C(\C(=O)N[C@@H]1C(=O)N2C(C(=O)O)=C(COC(N)=O)CS[C@H]12)c1ccco1; assay: as §4
[14] = substrate: CO/N=C(\C(=O)N[C@@H]1C(=O)N2C(C(=O)[O-])=C(C[N+]3(C)CCCC3)CS[C@H]12)c1csc(N)n1; assay: as §4
[15] = substrate: CO[C@@]1(NC(=O)Cc2cccs2)C(=O)N2C(C(=O)O)=C(COC(N)=O)CS[C@@H]21; assay: as §4
[16] = substrate: C[C@@H](O)[C@H]1C(=O)N2C(C(=O)O)=C(SCCNC=N)C[C@H]12; assay: as §4
[17] = substrate: C[C@H]1[C@H](NC(=O)/C(=N\OC(C)(C)C(=O)O)c2csc(N)n2)C(=O)N1S(=O)(=O)O; assay: as §4
[18] = substrate: O=C(Cc1cccs1)N[C@@H]1C(=O)N2C(C(=O)O)=C(/C=C/c3ccc([N+](=O)[O-])cc3[N+](=O)[O-])CS[C@H]12; assay: as §4
[19] = substrate: CC(=O)OCC1=C(C(=O)O)N2C(=O)[C@@H](NC(=O)Cc3cccs3)[C@H]2SC1; assay: (§5) Ratio of Kcat to Km of Citrobacter freundii PER2 beta lactamase; outline: as §3
[20] = substrate: CC(C)(O/N=C(\C(=O)N[C@@H]1C(=O)N2C(C(=O)[O-])=C(C[n+]3ccccc3)CS[C@H]12)c1csc(N)n1)C(=O)O; assay: as §5; outline: as §3
[21] = substrate: CC1(C)S[C@@H]2[C@H](NC(=O)Cc3ccccc3)C(=O)N2[C@H]1C(=O)O; assay: as §5; outline: as §3
[22] = substrate: CC1(C)S[C@@H]2[C@H](NC(=O)[C@H](N)c3ccccc3)C(=O)N2[C@H]1C(=O)O; assay: as §5; outline: as §3
[23] = substrate: CCN1CCN(C(=O)N[C@@H](C(=O)N[C@@H]2C(=O)N3C(C(=O)O)=C(CSc4nnnn4C)CS[C@H]23)c2ccc(O)cc2)C(=O)C1=O; assay: as §5; outline: as §3
[24] = substrate: CCN1CCN(C(=O)N[C@@H](C(=O)N[C@@H]2C(=O)N3[C@@H]2SC(C)(C)[C@@H]3C(=O)O)c2ccccc2)C(=O)C1=O; assay: as §5; outline: as §3
[25] = substrate: CO/N=C(\C(=O)N[C@@H]1C(=O)N2C(C(=O)O)=C(COC(C)=O)CS[C@H]12)c1csc(N)n1; assay: as §5; outline: as §3
[26] = substrate: CO/N=C(\C(=O)N[C@@H]1C(=O)N2C(C(=O)O)=C(COC(N)=O)CS[C@H]12)c1ccco1; assay: as §5; outline: as §3
[27] = substrate: CO/N=C(\C(=O)N[C@@H]1C(=O)N2C(C(=O)[O-])=C(C[N+]3(C)CCCC3)CS[C@H]12)c1csc(N)n1; assay: as §5; outline: as §3
[28] = substrate: C[C@H]1[C@H](NC(=O)/C(=N\OC(C)(C)C(=O)O)c2csc(N)n2)C(=O)N1S(=O)(=O)O; assay: as §5; outline: as §3
[29] = substrate: O=C(Cc1cccs1)N[C@@H]1C(=O)N2C(C(=O)O)=C(/C=C/c3ccc([N+](=O)[O-])cc3[N+](=O)[O-])CS[C@H]12; assay: as §5; outline: as §3

CC(C)(O/N=C(\C(=O)N[C@@H]1C(=O)N2C(C(=O)[O-])=C(C[n+]3ccccc3)CS[C@H]12)c1csc(N)n1)C(=O)O [CEFTAZIDIME]
Km (Alcaligenes faecalis [1]): 806 µM | MIC (Citrobacter freundii): 128 µg/mL (≈ 234 µM) | MIC (Escherichia coli [2]): ≤ 0.063 µg/mL | MIC (Escherichia coli [3]): > 128 µg/mL | Activity [4]: 64% | kcat/Km (Alcaligenes faecalis [5]): 0.03 µM⁻¹ s⁻¹

CC(=O)OCC1=C(C(=O)O)N2C(=O)[C@@H](NC(=O)Cc3cccs3)[C@H]2SC1 [CEPHALOTHIN]
MIC (Citrobacter freundii): 512 µg/mL (≈ 1290 µM) | MIC (Escherichia coli [2]): 0.5 µg/mL (≈ 1.26 µM) | MIC (Escherichia coli [3]): > 512 µg/mL | Activity [4]: 100%

O=C(N[C@H](CO)[C@H](O)c1ccc([N+](=O)[O-])cc1)C(Cl)Cl [CHLORAMPHENICOL]
MIC (Citrobacter freundii): > 32 µg/mL | MIC (Escherichia coli [2]): 2 µg/mL (≈ 6.19 µM) | MIC (Escherichia coli [3]): > 32 µg/mL

C[C@@H](O)[C@H]1C(=O)N2C(C(=O)O)=C(SCCNC=N)C[C@H]12 [IMIPENEM ANHYDROUS]
MIC (Citrobacter freundii): 0.063 µg/mL (≈ 0.21 µM) | MIC (Escherichia coli [2]): ≤ 0.063 µg/mL | MIC (Escherichia coli [3]): 0.125 µg/mL (≈ 0.418 µM) | Ki (PER-2 beta-lactamase): 60 nM

NC[C@H]1O[C@H](O[C@H]2[C@H](O)[C@@H](O[C@H]3O[C@H](CO)[C@@H](O)[C@H](N)[C@H]3O)[C@H](N)C[C@@H]2N)[C@H](O)[C@@H](O)[C@@H]1O [KANAMYCIN]
MIC (Citrobacter freundii): > 128 µg/mL | MIC (Escherichia coli [2]): ≤ 0.25 µg/mL | MIC (Escherichia coli [3]): > 128 µg/mL

CCn1cc(C(=O)O)c(=O)c2ccc(C)nc21 [NALIDIXIC ACID]
MIC (Citrobacter freundii): 2 µg/mL (≈ 8.61 µM) | MIC (Escherichia coli [2]): > 128 µg/mL | MIC (Escherichia coli [3]): > 128 µg/mL

CCN1CCN(C(=O)N[C@@H](C(=O)N[C@@H]2C(=O)N3[C@@H]2SC(C)(C)[C@@H]3C(=O)O)c2ccccc2)C(=O)C1=O [PIPERACILLIN]
MIC (Citrobacter freundii): 256 µg/mL (≈ 495 µM) | MIC (Escherichia coli [2]): 0.063 µg/mL (≈ 0.122 µM) | MIC (Escherichia coli [3]): 256 µg/mL (≈ 495 µM) | Ki (PER-2 beta-lactamase): 200 nM | Activity [4]: 30%

CN(C)[C@@H]1C(O)=C(C(N)=O)C(=O)[C@@]2(O)C(O)=C3C(=O)c4c(O)cccc4[C@@](C)(O)[C@H]3C[C@@H]12 [TETRACYCLINE]
MIC (Citrobacter freundii): 0.5 µg/mL (≈ 1.13 µM) | MIC (Escherichia coli [2]): 32 µg/mL (≈ 72 µM) | MIC (Escherichia coli [3]): 32 µg/mL (≈ 72 µM)

B1: PER-2 beta-lactamase (Citrobacter freundii), A2RP81 (protein)
chain: MNVITKCVFTASALLMLGLSSFVVSAQSPLLKEQIETIVTGKKATVGVAVWGPDDLEPLLLNPFEKFPMQSVFKLHLAMLVLHQVDQGKLDLNQSVTVNRAAVLQNTWSPMMKDHQGDEFTVAVQQLLQYSVSHSDNVACDLLFELVGGPQALHAYIQSLGVKEAAVVANEAQMHADDQVQYQNWTSMKAAAQVLQKFEQKKQLSETSQALLWKWMVETTTGPQRLKGLLPAGTIVAHKTGTSGVRAGKTAATNDAGVIMLPDGRPLLVAVFVKDSAESERTNEAIIAQVAQAAYQFELKKLSAVSPD
Km [6]: 9 µM | kcat [6]: 6 s⁻¹ | Km [7]: 320 µM | kcat [7]: 140 s⁻¹ | Km [8]: 16 µM | kcat [8]: 2 s⁻¹ | Km [9]: 38 µM | kcat [9]: 12 s⁻¹ | Km [10]: 5 µM | kcat [10]: 0.5 s⁻¹ | kcat [11]: 0.04 s⁻¹ | Km [12]: 46 µM | kcat [12]: 34 s⁻¹ | Km [13]: 21 µM | kcat [13]: 6 s⁻¹ | Km [14]: 16 µM | kcat [14]: 0.39 s⁻¹ | kcat [15]: < 0.001 s⁻¹ | kcat [16]: < 0.001 s⁻¹ | kcat [17]: 0.23 s⁻¹ | Km [18]: 32 µM | kcat [18]: 48 s⁻¹ | kcat/Km [19]: 0.67 µM⁻¹ s⁻¹ | kcat/Km [20]: 0.43 µM⁻¹ s⁻¹ | kcat/Km [21]: 0.12 µM⁻¹ s⁻¹ | kcat/Km [22]: 0.35 µM⁻¹ s⁻¹ | kcat/Km [23]: 0.1 µM⁻¹ s⁻¹ | kcat/Km [24]: 0.2 µM⁻¹ s⁻¹ | kcat/Km [25]: 0.76 µM⁻¹ s⁻¹ | kcat/Km [26]: 0.3 µM⁻¹ s⁻¹ | kcat/Km [27]: 0.02 µM⁻¹ s⁻¹ | kcat/Km [28]: 0.12 µM⁻¹ s⁻¹ | kcat/Km [29]: 1.5 µM⁻¹ s⁻¹
